In assay [1] the test system is Radical scavenging activity. Nature of the assay: Antioxidant activity assessed as DPPH free radical scavenging activity after 20 mins. The class given is functional. In short, it runs like this:
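DPPH method: samples at 10, 50 and 100 μg/100 μl made up to 100 μl with MeOH, mixed with 5 mL 0.1 mM methanolic DPPH, shaken, left 20 min at 27 °C; A517 read against control without sample. % scavenging = (control OD − sample OD)/control OD × 100. BHA as standard.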
On the technique in general: Loss of DPPH colour is used to gauge radical scavenging.

In another assay the test system is A549. Nature of the assay: Cytotoxicity against human A549 cells by MTT assay. The format is functional, cell-based. In outline:
(§1)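 Cells grown in RPMI 1640 with 10% FCS, penicillin 100 U/mL and streptomycin 100 μg/mL at 37 °C, 5% CO₂. Seeded at 1 × 10⁵ cells/well. Compounds diluted in DMSO, tested at 0–100 µg/mL. Viability read by MTT kit, with medium-only wells as control. IC50 derived by non-linear regression from three independent experiments.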
(In general: Tetrazolium assays rely on reduction of a dye to a coloured formazan, in cell work by metabolically active cells.)

Another assay has as its system HEp-2. Nature of the assay: Cytotoxicity against human Hep2 cells by MTT assay. The class given is functional, cell-based. In short, it runs like this:
as §1

Another assay deals with HeLa. The experiment in a line: Cytotoxicity against human HeLa cells by MTT assay. The format is functional, cell-based. In short, it runs like this:
as §1

Assay [2] can be described thus: Antioxidant activity assessed as ferric ion reducing ability at after 20 mins by spectrophotometric analysis. The format is functional. In outline: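 10, 50 and 500 μg samples in 2.5 mL 200 mmol/L sodium phosphate pH 6.6 plus 2.5 mL 1% potassium ferricyanide, 20 min at 50 °C. Then 2.5 mL 10% TCA added; 5 mL of this mixed with 5 mL water and 1 mL 0.1% FeCl3, and A700 read. BHA as standard.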

Assay [3] can be described thus: Antioxidant activity assessed as equivalents of ascorbic acid at 10 to 500 ug after 90 mins. The class given is functional. In outline: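 Phosphomolybdenum method: 10, 50 and 500 μg samples mixed with 1.9 mL reagent (0.6 M sulfuric acid, 28 mM sodium phosphate, 4 mM ammonium molybdate), held 90 min at 95 °C, cooled, A695 read against blank. Values are μg ascorbic acid equivalents per mg, taken from an ascorbic acid standard curve.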

pIC50: −log10 of the molar value. The source made the active and inactive calls. No cut-off for these calls is given here.

Consider 13 molecules from ChEMBL document CHEMBL1909534, “Solvent-free, microwave assisted Knoevenagel condensation of novel 2,5-disubstituted indole analogues and their biological evaluation” (Eur J Med Chem, 2011).

Regarding `O=C1NC(=O)/C(=C/c2c[nH]c3ccccc23)S1`, the Activity entry in assay [1] and in assay [2] was “Dose-dependent effect” each time. In addition, the pIC50 with A549 is 4.06; in the assay with HEp-2, less than 4.00; in the assay on HeLa it was 4.22. In assay [3], the outcome was Active.
In the case of `O=C1NC(=S)NC(=O)C1=Cc1c(-c2ccccc2)[nH]c2ccc(Cl)cc12`, the Activity result in assay [1] and in assay [2] was “Dose-dependent effect” throughout. Moreover, the pIC50 was 4.56 with A549, 4.34 in the assay on HEp-2 and 4.63 with HeLa. Also, the result in assay [3] was Active.
With `CC1=NNC(=O)/C1=C/c1c(-c2ccccc2)[nH]c2ccc(C)cc12`, the outcome in assay [1] was inactive. The results for the negative logarithm of the IC50 (pIC50) in the assay on A549, with HEp-2 and with HeLa were 5.11, 4.58 and less than 4.00, respectively. In assay [2], the Activity result is “Dose-dependent effect”. For the same molecule, the outcome in assay [3] was Active.
As to `COc1cccc2c1C(=O)c1c(O)c3c(c(O)c1C2=O)C[C@@](O)(C(=O)CO)C[C@@H]3O[C@H]1C[C@H](N)[C@H](O)[C@H](C)O1` [DOXORUBICIN], the pIC50 was 6.15 in the assay on A549, 5.06 in the assay with HEp-2 and 6.15 with HeLa.
Consider `CC1=NNC(=O)/C1=C/c1c(-c2ccccc2)[nH]c2ccc(Cl)cc12`, for which the Activity entry in assay [1] and in assay [2] was “Dose-dependent effect” in each case. For the same molecule, the negative logarithm of the IC50 (pIC50) is 6.00 in the assay with A549, 5.10 in the assay on HEp-2 and 5.68 with HeLa. The outcome in assay [3] was Active.
Take `O=C1NC(=O)C(=Cc2c(-c3ccccc3)[nH]c3ccc(Cl)cc23)C(=O)N1`: the Activity result in assay [1] and in assay [2] was “Dose-dependent effect” each time. Further, the figures for the pIC50 with A549, with HEp-2 and in the assay with HeLa were 4.57, less than 4.00 and 4.52, respectively. Also, the result in assay [3] was Active.
As for `O=C1NC(=O)/C(=C/c2c(-c3ccccc3)[nH]c3ccc(Cl)cc23)S1`, the Activity result in assay [1] and in assay [2] was “Dose-dependent effect” throughout. Also, the results for the pIC50 in the assay on A549, in the assay on HEp-2 and in the assay with HeLa were 5.35, 4.92 and 5.15, respectively. Further, the result in assay [3] was Active.
As for `O=C1NC(=S)NC(=O)C1=Cc1c[nH]c2ccccc12`, the Activity entry in assay [1] and in assay [2] was “Dose-dependent effect” in each case. Also, the pIC50 in the assay with A549 is 4.28; in the assay on HEp-2, less than 4.00; in the assay with HeLa, 4.20. Besides, in assay [3], the result was Active.
On to `O=C1NC(=O)C(=Cc2c[nH]c3ccccc23)C(=O)N1`, for which the Activity entry in assay [1] and in assay [2] was “Dose-dependent effect” each time. The negative logarithm of the IC50 (pIC50) with A549 was 4.11; in the assay with HEp-2, less than 4.00; with HeLa it was 4.13. Besides, in assay [3], the result was Active.
For the molecule `Cc1ccc2[nH]c(-c3ccccc3)c(/C=C3\SC(=O)NC3=O)c2c1`, in assay [1], the result was inactive. The pIC50 in the assay on A549, in the assay with HEp-2 and with HeLa was less than 4.00 throughout. Moreover, the Activity result in assay [2] is “Dose-dependent effect”. Besides, in assay [3], the result was Active.
For the molecule `Cc1ccc2[nH]c(-c3ccccc3)c(C=C3C(=O)NC(=O)NC3=O)c2c1`, the outcome in assay [1] was inactive. In addition, the negative-log IC50 (pIC50) with A549, with HEp-2 and with HeLa was less than 4.00 in each case. Besides, the Activity entry in assay [2] was “Dose-dependent effect”. The result in assay [3] was Active.
In the case of `CC1=NNC(=O)/C1=C/c1c[nH]c2ccccc12`, the Activity result in assay [1] and in assay [2] was “Dose-dependent effect” each time. Further, the pIC50 was 5.47 in the assay on A549, 5.92 in the assay with HEp-2 and 4.48 in the assay with HeLa. Also, in assay [3], the outcome was Active.
In the case of `Cc1ccc2[nH]c(-c3ccccc3)c(C=C3C(=O)NC(=S)NC3=O)c2c1`, the outcome in assay [1] was inactive. Also, the pIC50 in the assay on A549, with HEp-2 and with HeLa was less than 4.00 in each case. Besides, in assay [2], the Activity entry was “Dose-dependent effect”. Besides, in assay [3], the outcome was Active.

By pIC50 is commonly meant the negative decadic logarithm of the IC50, by convention in mol/L.
